According to ChEMBL document CHEMBL1131570, “2,5-bis[4-(N-alkylamidino)phenyl]furans as anti-Pneumocystis carinii agents” (J Med Chem, 1998):

Key:
Rattus norvegicus [1] = assay: The cysts/g of lung (% of control ) is calculated at a dose of 10.4 umol/kg/day against Pneumocystis carinii in rats; assay type: functional
Summary of the method: (§1)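 Rat *P. carinii* pneumonia model: furan dications given intravenously; lung cysts counted per g of lung tissue and expressed relative to pooled saline-treated control rats.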

[2] = Toxicity at a dose of 10.4 umol/kg/day against Pneumocystis carinii in rats; conditions: rat, in vivo
Rattus norvegicus [3] = assay: The cysts/g of lung (% of control ) is calculated at a dose of 10.8 umol/kg/day against Pneumocystis carinii in rats; assay type: functional; summary of the method: as §1
Rattus norvegicus [4] = assay: The cysts/g of lung (% of control ) is calculated at a dose of 0.5 umol/kg/day against Pneumocystis carinii in rats; assay type: functional; summary of the method: as §1
[5] = Toxicity at a dose of 0.5 umol/kg/day against Pneumocystis carinii in rats; conditions: rat, in vivo
[6] = Toxicity at a dose of 10.8 umol/kg/day against Pneumocystis carinii in rats; conditions: rat, in vivo
Rattus norvegicus [7] = assay: The cysts/g of lung (% of control ) is calculated at a dose of 0.9 umol/kg/day against Pneumocystis carinii in rats; assay type: functional; summary of the method: as §1
Rattus norvegicus [8] = assay: The cysts/g of lung (% of control ) is calculated at a dose of 9.1 umol/kg/day against Pneumocystis carinii in rats; assay type: functional; summary of the method: as §1
[9] = Toxicity at a dose of 9.1 umol/kg/day against Pneumocystis carinii in rats; conditions: rat, in vivo
[10] = Toxicity at a dose of 0.9 umol/kg/day against Pneumocystis carinii in rats; conditions: rat, in vivo
Rattus norvegicus [11] = assay: The cysts/g of lung (% of control ) is calculated at a dose of 10 umol/kg/day against Pneumocystis carinii in rats; assay type: functional; summary of the method: as §1
[12] = Toxicity at a dose of 10 umol/kg/day against Pneumocystis carinii in rats; conditions: rat, in vivo
Rattus norvegicus [13] = assay: The cysts/g of lung (% of control ) is calculated at a dose of 10.6 umol/kg/day against Pneumocystis carinii in rats; assay type: functional; summary of the method: as §1
[14] = Toxicity at a dose of 0.2 umol/kg/day against Pneumocystis carinii in rats; conditions: rat, in vivo
[15] = Toxicity at a dose of 10.6 umol/kg/day against Pneumocystis carinii in rats; conditions: rat, in vivo
Rattus norvegicus [16] = assay: The cysts/g of lung (% of control ) is calculated at a dose of 0.2 umol/kg/day against Pneumocystis carinii in rats; assay type: functional; summary of the method: as §1
Rattus norvegicus [17] = assay: The cysts/g of lung (% of control ) is calculated at a dose of 1.1 umol/kg/day against Pneumocystis carinii in rats; assay type: functional; summary of the method: as §1
Rattus norvegicus [18] = assay: The cysts/g of lung (% of control ) is calculated at a dose of 2.2 umol/kg/day against Pneumocystis carinii in rats; assay type: functional; summary of the method: as §1
Rattus norvegicus [19] = assay: The cysts/g of lung (% of control ) is calculated at a dose of 0.2 umol/kg /day against Pneumocystis carinii in rats; assay type: functional; summary of the method: as §1
[20] = Toxicity at a dose of 2.2 umol/kg /day against Pneumocystis carinii in rats; conditions: rat, in vivo
[21] = Toxicity at a dose of 1.1 umol/kg / day against Pneumocystis carinii in rats; conditions: rat, in vivo
Rattus norvegicus [22] = assay: The cysts/g of lung (% of control ) is calculated at a dose of 0.9 umol/kg day against Pneumocystis carinii in rats; assay type: functional; summary of the method: as §1
Rattus norvegicus [23] = assay: The cysts/g of lung (% of control ) is calculated at a dose of 1.9 umol/kg day against Pneumocystis carinii in rats; assay type: functional; summary of the method: as §1
Rattus norvegicus [24] = assay: The cysts/g of lung (% of control ) is calculated at a dose of 9.4 umol/kg day against Pneumocystis carinii in rats; assay type: functional; summary of the method: as §1
Rattus norvegicus [25] = assay: The cysts/g of lung (% of control ) is calculated at a dose of 0.2 umol/kg day against Pneumocystis carinii in rats; assay type: functional; summary of the method: as §1
[26] = Toxicity at a dose of 0.2 umol/kg day against Pneumocystis carinii in rats; conditions: rat, in vivo
[27] = Toxicity at a dose of 0.9 umol/kg day against Pneumocystis carinii in rats; conditions: rat, in vivo
[28] = Toxicity at a dose of 1.9 umol/kg day against Pneumocystis carinii in rats; conditions: rat, in vivo
Rattus norvegicus [29] = assay: The cysts/g of lung (% of control ) is calculated at a dose of 4.8 umol/kg/day against Pneumocystis carinii in rats; assay type: functional; summary of the method: as §1
[30] = Toxicity at 10.4 a dose of umol/kg/day against Pneumocystis carinii in rats; conditions: rat, in vivo
Rattus norvegicus [31] = assay: The cysts/g of lung (% of control ) is calculated at a dose of 1.0 umol/kg/day against Pneumocystis carinii in rats; assay type: functional; summary of the method: as §1
Rattus norvegicus [32] = assay: The cysts/g of lung (% of control ) is calculated at a dose of 9.9 umol/kg/day against Pneumocystis carinii in rats; assay type: functional; summary of the method: as §1
[33] = Toxicity at a dose of 1.0 umol/kg/day against Pneumocystis carinii in rats; conditions: rat, in vivo
Rattus norvegicus [34] = assay: The cysts/g of lung (% of control ) is calculated at a dose of 9.7 umol/kg/day against Pneumocystis carinii in rats; assay type: functional; summary of the method: as §1
[35] = Toxicity at a dose of 9.7 umol/kg/day against Pneumocystis carinii in rats;; conditions: rat, in vivo
Rattus norvegicus [36] = assay: The cysts/g of lung (% of control ) is calculated at a dose of 2.7 umol/kg/day against Pneumocystis carinii in rats; assay type: functional
Summary of the method: (§2)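 P. carinii-infected rats dosed intravenously with the furan dication. Cysts were counted per g of lung tissue and expressed as % of the mean count of pooled saline-treated controls (n = 142).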

Rattus norvegicus [37] = assay: The cysts/g of lung (% of control ) is calculated at a dose of 0.03 umol/kg /day against Pneumocystis carinii in rats; assay type: functional; summary of the method: as §2
Rattus norvegicus [38] = assay: The cysts/g of lung (% of control ) is calculated at a dose of 0.3 umol/kg /day against Pneumocystis carinii in rats; assay type: functional; summary of the method: as §2
[39] = Toxicity at a dose of 2.7 umol/kg/day against Pneumocystis carinii in rats; conditions: rat, in vivo
[40] = Toxicity at a dose of 0.03 umol/kg/day against Pneumocystis carinii in rats; conditions: rat, in vivo
[41] = Toxicity at a dose of 0.3 umol/kg/day against Pneumocystis carinii in rats; conditions: rat, in vivo
Rattus norvegicus [42] = assay: The cysts/g of lung (% of control ) is calculated at a dose of 13.3 umol/kg/day against Pneumocystis carinii in rats; assay type: functional; summary of the method: as §1
Rattus norvegicus [43] = assay: The cysts/g of lung (% of control ) is calculated at a dose of 22.0 umol/kg/day against Pneumocystis carinii in rats; assay type: functional; summary of the method: as §1
[44] = Toxicity at a dose of 13.3 umol/kg/day against Pneumocystis carinii in rats; conditions: rat, in vivo
[45] = Toxicity at a dose of 22.0 umol/kg/day against Pneumocystis carinii in rats;; conditions: rat, in vivo

N=C(NCCO)c1ccc(-c2ccc(-c3ccc(C(=N)NCCO)cc3)o2)cc1
Control (Rattus norvegicus [1]): 0.6%
Toxicity [2]: 0

N=C(NCC1CC1)c1ccc(-c2ccc(-c3ccc(C(=N)NCC4CC4)cc3)o2)cc1
Control (Rattus norvegicus [3]): 0.24%
Control (Rattus norvegicus [4]): 3.25%
Toxicity [5]: 0
Toxicity [6]: 0

N=C(NC1CCCCC1)c1ccc(-c2ccc(-c3ccc(C(=N)NC4CCCCC4)cc3)o2)cc1
Control (Rattus norvegicus [7]): 26.28%
Control (Rattus norvegicus [8]): 0.02%
Toxicity [9]: 0
Toxicity [10]: 0

CC(C)CNC(=N)c1ccc(-c2ccc(-c3ccc(C(=N)NCC(C)C)cc3)o2)cc1
Control (Rattus norvegicus [11]): 2.2%
Toxicity [12]: 0

CCCNC(=N)c1ccc(-c2ccc(-c3ccc(C(=N)NCCC)cc3)o2)cc1
Control (Rattus norvegicus [13]): 0.08%
Toxicity [14]: 0
Toxicity [15]: 0
Control (Rattus norvegicus [16]): 107.83%

N=C(NCC1CCCCC1)c1ccc(-c2ccc(-c3ccc(C(=N)NCC4CCCCC4)cc3)o2)cc1
Control (Rattus norvegicus [13]): 43.9%
Toxicity [15]: 0

CC(C)NC(=N)c1ccc(-c2ccc(-c3ccc(C(=N)NC(C)C)cc3)o2)cc1
Control (Rattus norvegicus [17]): 11.73%
Control (Rattus norvegicus [3]): 0.2%
Control (Rattus norvegicus [18]): 8.41%
Control (Rattus norvegicus [19]): 169%
Toxicity [20]: 0
Toxicity [14]: 0
Toxicity [21]: 0
Toxicity [6]: 0

N=C(NC1CCCC1)c1ccc(-c2ccc(-c3ccc(C(=N)NC4CCCC4)cc3)o2)cc1
Control (Rattus norvegicus [22]): 0.11%
Control (Rattus norvegicus [23]): 0.08%
Control (Rattus norvegicus [24]): 0.03%
Control (Rattus norvegicus [25]): 93.5%
Toxicity [26]: 0
Toxicity [27]: 0
Toxicity [28]: 0

CCC(CC)NC(=N)c1ccc(-c2ccc(-c3ccc(C(=N)NC(CC)CC)cc3)o2)cc1
Control (Rattus norvegicus [29]): 24.43%

CC/N=C(\N)c1ccc(-c2ccc(-c3ccc(/C(N)=N/CC)cc3)o2)cc1
Control (Rattus norvegicus [1]): 0.05%
Toxicity [30]: 0

N=C(NC1CCC1)c1ccc(-c2ccc(-c3ccc(C(=N)NC4CCC4)cc3)o2)cc1
Control (Rattus norvegicus [31]): 0.67%
Control (Rattus norvegicus [32]): 0.05%
Toxicity [33]: 0

CC(C)CC/N=C(\N)c1ccc(-c2ccc(-c3ccc(/C(N)=N/CCC(C)C)cc3)o2)cc1
Control (Rattus norvegicus [34]): 2.38%
Toxicity [35]: 0

N=C(NC1CC1)c1ccc(-c2ccc(-c3ccc(C(=N)NC4CC4)cc3)o2)cc1
Control (Rattus norvegicus [3]): 0.03%
Toxicity [14]: 0
Control (Rattus norvegicus [16]): 129%

C/N=C(\N)c1ccc(-c2ccc(-c3ccc(/C(N)=N/C)cc3)o2)cc1
Control (Rattus norvegicus [13]): 0.16%
Toxicity [14]: 0
Control (Rattus norvegicus [16]): 85.37%

N=C(N)c1ccc(-c2ccc(-c3ccc(C(=N)N)cc3)o2)cc1 [FURAMIDINE]
Control (Rattus norvegicus [36]): 5.65%
Control (Rattus norvegicus [37]): 21.97%
Control (Rattus norvegicus [38]): 5.38%
Toxicity [39]: 0
Toxicity [40]: 0
Toxicity [41]: 0

N=C(N)c1ccc(OCCCCCOc2ccc(C(=N)N)cc2)cc1 [PENTAMIDINE]
Control (Rattus norvegicus [42]): 0.61%
Control (Rattus norvegicus [43]): 1.46%
Toxicity [44]: 0
Toxicity [45]: Local toxicity
